Measured values taken from ChEMBL document CHEMBL5705905, “Pharmacological targeting of kinases MST1 and MST2 augments tissue repair and regeneration” (Sci Transl Med, 2016).

Experiments:
[1] = target: T1, Serine/threonine-protein kinase 3 (Homo sapiens, UniProt Q13188); assay: Inhibition of recombinant His-tagged full-length MST2 (unknown origin) expressing in Escherichia coli assessed as MOB1a phosphorylation level incubated for 30 min in the presence of 100 uM ATP by immunoblot analysis
T1 sequence (Q13188 whole entry): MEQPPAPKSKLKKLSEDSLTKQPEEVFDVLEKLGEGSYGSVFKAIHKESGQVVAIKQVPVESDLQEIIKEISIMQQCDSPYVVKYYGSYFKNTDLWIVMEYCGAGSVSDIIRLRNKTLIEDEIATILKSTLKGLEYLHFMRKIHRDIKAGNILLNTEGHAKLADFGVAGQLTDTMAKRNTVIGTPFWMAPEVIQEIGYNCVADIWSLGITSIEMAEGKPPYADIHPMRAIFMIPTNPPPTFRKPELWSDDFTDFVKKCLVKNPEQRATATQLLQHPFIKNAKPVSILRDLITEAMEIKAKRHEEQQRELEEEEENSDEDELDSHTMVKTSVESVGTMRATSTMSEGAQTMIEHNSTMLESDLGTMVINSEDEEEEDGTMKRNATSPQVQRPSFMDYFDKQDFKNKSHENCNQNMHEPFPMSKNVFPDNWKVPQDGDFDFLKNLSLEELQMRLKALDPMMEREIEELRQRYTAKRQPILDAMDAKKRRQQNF

[2] = target: RAC-beta serine/threonine-protein kinase (Homo sapiens) (UniProt P31751); assay: Inhibition of AKT2 (unknown origin) assessed as remaining activity at 1 uM by Kinome scan method relative to control
Summary of the method: (§1)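 Active-site-dependent competition-binding (KINOMEscan) panel of 468 kinases, test compound at 1 μM (from a 10 mM DMSO stock). Read-out is ctrl% = (test signal − positive control signal)/(negative control signal − positive control signal) × 100. DMSO is the negative control (100%) and a control compound is the positive control (0%). Lower ctrl% means tighter binding.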

[3] = target: Calcium/calmodulin-dependent protein kinase type 1B (Homo sapiens) (UniProt Q6P2M8); assay: Inhibition of CAMK1B (unknown origin) assessed as remaining activity at 1 uM by Kinome scan method relative to control; summary of the method: as §1
[4] = target: Calcium/calmodulin-dependent protein kinase type 1G (Homo sapiens) (UniProt Q96NX5); assay: Inhibition of CAMK1G (unknown origin) assessed as remaining activity at 1 uM by Kinome scan method relative to control
Summary of the method: (§2)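 Active-site-dependent competition-binding profiling (KINOMEscan) at 1 μM against a 468-kinase panel; compound supplied from a 10 mM DMSO stock. Read-out is ctrl% = (test signal − positive control signal)/(negative control signal − positive control signal) × 100. DMSO is the negative control (100%) and a control compound the positive control (0%). Lower ctrl% means tighter binding.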

[5] = target: Calcium/calmodulin-dependent protein kinase type II subunit alpha (Homo sapiens) (UniProt Q9UQM7); assay: Inhibition of CAMK2A (unknown origin) assessed as remaining activity at 1 uM by Kinome scan method relative to control; summary of the method: as §2
[6] = tested on: Epidermal growth factor receptor (Homo sapiens), P00533 [UNDEFINED MUTATION]; assay: Inhibition of EGFR L747-E749del/A750P mutant (unknown origin) assessed as remaining activity at 1 uM by Kinome scan method relative to control
[7] = tested on: Epidermal growth factor receptor (Homo sapiens), P00533 [L861Q]; assay: Inhibition of EGFR L861Q mutant (unknown origin) assessed as remaining activity at 1 uM by Kinome scan method relative to control
[8] = target: Ephrin type-A receptor 6 (Homo sapiens) (UniProt Q9UF33); assay: Inhibition of EPHA6 (unknown origin) assessed as remaining activity at 1 uM by Kinome scan method relative to control
[9] = tested on: eIF-2-alpha kinase GCN2 (Homo sapiens), Q9P2K8 [S808G]; assay: Inhibition of GCN2 S808G mutant kinase domain 2 (unknown origin) assessed as remaining activity at 1 uM by Kinome scan method relative to control
[10] = target: Serine/threonine-protein kinase MAK (Homo sapiens) (UniProt P20794); assay: Inhibition of MAK (unknown origin) assessed as remaining activity at 1 uM by Kinome scan method relative to control
[11] = target: Mitogen-activated protein kinase kinase kinase kinase 4 (Homo sapiens) (UniProt O95819); assay: Inhibition of MAP4K4 (unknown origin) assessed as remaining activity at 1 uM by Kinome scan method relative to control
[12] = target: Tyrosine-protein kinase Mer (Homo sapiens) (UniProt Q12866); assay: Inhibition of MERTK (unknown origin) assessed as remaining activity at 1 uM by Kinome scan method relative to control
[13] = target: Serine/threonine-protein kinase Nek2 (Homo sapiens) (UniProt P51955); assay: Inhibition of NEK2 (unknown origin) assessed as remaining activity at 1 uM by Kinome scan method relative to control
[14] = target: Phosphatidylinositol 5-phosphate 4-kinase type-2 beta (Homo sapiens) (UniProt P78356); assay: Inhibition of PIP5K2B (unknown origin) assessed as remaining activity at 1 uM by Kinome scan method relative to control
[15] = target: Serine/threonine-protein kinase PLK3 (Homo sapiens) (UniProt Q9H4B4); assay: Inhibition of PLK3 (unknown origin) assessed as remaining activity at 1 uM by Kinome scan method relative to control
[16] = target: RAF proto-oncogene serine/threonine-protein kinase (Homo sapiens) (UniProt P04049); assay: Inhibition of RAF1 (unknown origin) assessed as remaining activity at 1 uM by Kinome scan method relative to control
[17] = tested on: Proto-oncogene tyrosine-protein kinase receptor Ret (Homo sapiens), P07949 [M918T]; assay: Inhibition of RET M918T (unknown origin) assessed as remaining activity at 1 uM by Kinome scan method relative to control
[18] = target: NUAK family SNF1-like kinase 2 (Homo sapiens) (UniProt Q9H093); assay: Inhibition of SNARK (unknown origin) assessed as remaining activity at 1 uM by Kinome scan method relative to control
[19] = target: Tyrosine-protein kinase ZAP-70 (Homo sapiens) (UniProt P43403); assay: Inhibition of ZAP70 (unknown origin) assessed as remaining activity at 1 uM by Kinome scan method relative to control
[20] = Clearance in male Sprague-Dawley rat at 5 mg/kg, iv measured for 24 hrs by LC-MS/MS analysis; type: ADME, organism-based; conditions: in vivo
Summary of the method: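 Sprague-Dawley rats, single intravenous or oral dose. Parameters (half-life, AUC, bioavailability) reported in a supplementary table.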

[21] = Acute toxicity in wild-type mouse assessed as increase in Ki67-positive cells at 1 mg/kg,ip administrated twice daily for 1 to 7 days by Ki67 staining; type: organism-based, Liver; conditions: in vivo, time 1-7 day
Summary of the method: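 Wild-type mice were dosed once a day before two-thirds partial hepatectomy, then given vehicle or 1 mg/kg i.p. twice per day. Ki67-positive cells were counted in liver sections over postoperative days 1 to 7, n = 5; means ± SD, Student's t test.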

[22] = Toxicity in mouse assessed as cancer cell growth at 1 mg/kg, ip administered for 2 months; type: organism-based; conditions: in vivo, 1460 h
Summary of the method: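 Wild-type mice were given 1 mg/kg i.p. daily for 2 months and examined for cancer growth and serum α-fetoprotein.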

Serine/threonine-protein kinase PLK3 (Homo sapiens), sequence (Q9H4B4 whole entry, looked up): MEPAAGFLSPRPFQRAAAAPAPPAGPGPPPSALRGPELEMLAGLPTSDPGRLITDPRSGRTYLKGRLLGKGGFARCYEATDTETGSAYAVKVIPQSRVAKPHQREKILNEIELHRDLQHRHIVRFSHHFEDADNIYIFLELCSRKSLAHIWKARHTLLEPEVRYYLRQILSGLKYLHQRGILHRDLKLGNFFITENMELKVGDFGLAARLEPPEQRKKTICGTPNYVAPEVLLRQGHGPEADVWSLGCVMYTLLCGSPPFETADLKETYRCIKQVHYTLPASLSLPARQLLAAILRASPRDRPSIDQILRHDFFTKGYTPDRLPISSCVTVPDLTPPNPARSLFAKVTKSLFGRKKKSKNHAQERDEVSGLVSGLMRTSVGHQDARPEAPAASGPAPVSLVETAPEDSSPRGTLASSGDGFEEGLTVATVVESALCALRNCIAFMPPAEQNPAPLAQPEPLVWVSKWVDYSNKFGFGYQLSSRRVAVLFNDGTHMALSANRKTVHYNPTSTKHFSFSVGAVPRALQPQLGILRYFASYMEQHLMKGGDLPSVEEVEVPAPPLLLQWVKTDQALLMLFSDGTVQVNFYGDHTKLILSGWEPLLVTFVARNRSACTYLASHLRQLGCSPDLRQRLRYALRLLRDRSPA
Calcium/calmodulin-dependent protein kinase type II subunit alpha (Homo sapiens), sequence (Q9UQM7 whole entry): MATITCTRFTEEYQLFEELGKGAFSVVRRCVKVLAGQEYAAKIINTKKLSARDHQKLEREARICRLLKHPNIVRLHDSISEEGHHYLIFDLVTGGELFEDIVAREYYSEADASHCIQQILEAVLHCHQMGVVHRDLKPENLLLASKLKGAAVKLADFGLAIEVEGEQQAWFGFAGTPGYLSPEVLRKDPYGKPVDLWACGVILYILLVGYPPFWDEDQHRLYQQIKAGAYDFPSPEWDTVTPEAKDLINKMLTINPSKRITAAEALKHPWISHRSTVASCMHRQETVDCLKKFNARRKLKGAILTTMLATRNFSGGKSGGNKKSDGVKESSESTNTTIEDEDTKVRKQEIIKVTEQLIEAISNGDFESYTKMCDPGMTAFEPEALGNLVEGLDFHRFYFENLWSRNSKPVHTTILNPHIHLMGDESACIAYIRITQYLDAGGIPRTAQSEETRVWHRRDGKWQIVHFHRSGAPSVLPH
Phosphatidylinositol 5-phosphate 4-kinase type-2 beta (Homo sapiens), sequence (P78356 whole entry): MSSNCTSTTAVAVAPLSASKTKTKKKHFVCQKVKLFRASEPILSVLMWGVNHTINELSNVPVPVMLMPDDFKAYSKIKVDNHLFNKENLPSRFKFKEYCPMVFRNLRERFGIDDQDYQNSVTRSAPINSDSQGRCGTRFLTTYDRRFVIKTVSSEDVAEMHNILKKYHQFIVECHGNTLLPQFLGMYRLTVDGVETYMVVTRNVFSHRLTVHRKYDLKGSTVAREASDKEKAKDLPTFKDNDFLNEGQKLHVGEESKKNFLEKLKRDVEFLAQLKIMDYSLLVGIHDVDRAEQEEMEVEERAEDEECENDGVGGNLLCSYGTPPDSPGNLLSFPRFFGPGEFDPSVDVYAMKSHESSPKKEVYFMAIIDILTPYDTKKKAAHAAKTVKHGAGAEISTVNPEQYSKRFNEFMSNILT
Calcium/calmodulin-dependent protein kinase type 1G (Homo sapiens), sequence (Q96NX5 whole entry): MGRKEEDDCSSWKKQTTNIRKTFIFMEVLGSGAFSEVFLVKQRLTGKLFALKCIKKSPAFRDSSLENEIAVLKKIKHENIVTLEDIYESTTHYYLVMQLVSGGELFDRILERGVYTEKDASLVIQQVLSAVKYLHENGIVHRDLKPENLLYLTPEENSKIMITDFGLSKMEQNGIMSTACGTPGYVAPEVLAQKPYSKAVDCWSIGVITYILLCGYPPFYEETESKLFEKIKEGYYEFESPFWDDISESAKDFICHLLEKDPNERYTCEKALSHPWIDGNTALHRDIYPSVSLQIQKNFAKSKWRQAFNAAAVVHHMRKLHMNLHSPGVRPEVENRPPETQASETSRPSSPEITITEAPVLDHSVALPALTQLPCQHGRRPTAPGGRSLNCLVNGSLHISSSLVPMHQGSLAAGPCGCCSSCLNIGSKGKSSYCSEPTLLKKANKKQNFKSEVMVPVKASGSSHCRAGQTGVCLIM
Ephrin type-A receptor 6 (Homo sapiens), sequence (Q9UF33 whole entry, the tested form may be a part): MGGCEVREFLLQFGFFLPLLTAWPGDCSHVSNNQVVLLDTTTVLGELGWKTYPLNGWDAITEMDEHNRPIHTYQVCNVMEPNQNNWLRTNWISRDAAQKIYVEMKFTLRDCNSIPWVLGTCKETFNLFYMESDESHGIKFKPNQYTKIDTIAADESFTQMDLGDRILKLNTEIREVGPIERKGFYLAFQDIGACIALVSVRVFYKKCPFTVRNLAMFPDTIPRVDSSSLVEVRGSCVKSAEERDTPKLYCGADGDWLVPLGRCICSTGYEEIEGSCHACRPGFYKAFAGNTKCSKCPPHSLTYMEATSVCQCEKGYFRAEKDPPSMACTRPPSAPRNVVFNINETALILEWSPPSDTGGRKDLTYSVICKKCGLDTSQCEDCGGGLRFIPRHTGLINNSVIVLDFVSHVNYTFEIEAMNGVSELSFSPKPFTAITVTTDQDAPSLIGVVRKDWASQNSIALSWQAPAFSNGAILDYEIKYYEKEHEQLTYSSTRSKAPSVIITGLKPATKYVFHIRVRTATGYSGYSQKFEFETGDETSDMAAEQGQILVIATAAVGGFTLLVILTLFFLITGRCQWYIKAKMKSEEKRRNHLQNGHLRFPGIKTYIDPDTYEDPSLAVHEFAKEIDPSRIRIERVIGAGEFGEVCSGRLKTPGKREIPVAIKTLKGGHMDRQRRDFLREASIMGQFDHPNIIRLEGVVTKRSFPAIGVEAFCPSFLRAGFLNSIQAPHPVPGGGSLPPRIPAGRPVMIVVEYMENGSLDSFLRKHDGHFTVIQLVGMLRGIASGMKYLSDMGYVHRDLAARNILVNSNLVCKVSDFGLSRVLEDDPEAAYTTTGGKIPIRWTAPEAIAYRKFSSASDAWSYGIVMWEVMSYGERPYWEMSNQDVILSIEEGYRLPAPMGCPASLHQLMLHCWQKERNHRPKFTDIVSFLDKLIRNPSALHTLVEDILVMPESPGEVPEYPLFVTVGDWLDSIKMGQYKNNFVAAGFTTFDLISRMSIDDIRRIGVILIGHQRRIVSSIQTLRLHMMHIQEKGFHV
NUAK family SNF1-like kinase 2 (Homo sapiens), sequence (Q9H093 whole entry): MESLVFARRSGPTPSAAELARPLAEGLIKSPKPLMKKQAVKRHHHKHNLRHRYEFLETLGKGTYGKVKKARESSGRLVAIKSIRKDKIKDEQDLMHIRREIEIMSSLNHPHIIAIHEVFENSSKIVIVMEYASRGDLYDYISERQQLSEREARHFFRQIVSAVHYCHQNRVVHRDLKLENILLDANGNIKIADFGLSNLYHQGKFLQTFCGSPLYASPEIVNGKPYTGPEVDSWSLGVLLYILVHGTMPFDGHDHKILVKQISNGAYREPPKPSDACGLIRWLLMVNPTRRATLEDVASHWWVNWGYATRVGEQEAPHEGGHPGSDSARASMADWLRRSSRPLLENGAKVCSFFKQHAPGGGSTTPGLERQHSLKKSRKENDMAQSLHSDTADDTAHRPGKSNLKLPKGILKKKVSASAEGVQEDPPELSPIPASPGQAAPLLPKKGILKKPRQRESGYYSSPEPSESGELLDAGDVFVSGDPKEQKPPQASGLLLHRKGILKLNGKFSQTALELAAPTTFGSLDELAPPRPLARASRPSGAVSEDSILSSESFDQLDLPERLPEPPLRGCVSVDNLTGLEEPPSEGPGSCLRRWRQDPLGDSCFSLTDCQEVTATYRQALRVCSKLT
Proto-oncogene tyrosine-protein kinase receptor Ret (Homo sapiens), P07949 [M918T], sequence (P07949 whole entry M918T): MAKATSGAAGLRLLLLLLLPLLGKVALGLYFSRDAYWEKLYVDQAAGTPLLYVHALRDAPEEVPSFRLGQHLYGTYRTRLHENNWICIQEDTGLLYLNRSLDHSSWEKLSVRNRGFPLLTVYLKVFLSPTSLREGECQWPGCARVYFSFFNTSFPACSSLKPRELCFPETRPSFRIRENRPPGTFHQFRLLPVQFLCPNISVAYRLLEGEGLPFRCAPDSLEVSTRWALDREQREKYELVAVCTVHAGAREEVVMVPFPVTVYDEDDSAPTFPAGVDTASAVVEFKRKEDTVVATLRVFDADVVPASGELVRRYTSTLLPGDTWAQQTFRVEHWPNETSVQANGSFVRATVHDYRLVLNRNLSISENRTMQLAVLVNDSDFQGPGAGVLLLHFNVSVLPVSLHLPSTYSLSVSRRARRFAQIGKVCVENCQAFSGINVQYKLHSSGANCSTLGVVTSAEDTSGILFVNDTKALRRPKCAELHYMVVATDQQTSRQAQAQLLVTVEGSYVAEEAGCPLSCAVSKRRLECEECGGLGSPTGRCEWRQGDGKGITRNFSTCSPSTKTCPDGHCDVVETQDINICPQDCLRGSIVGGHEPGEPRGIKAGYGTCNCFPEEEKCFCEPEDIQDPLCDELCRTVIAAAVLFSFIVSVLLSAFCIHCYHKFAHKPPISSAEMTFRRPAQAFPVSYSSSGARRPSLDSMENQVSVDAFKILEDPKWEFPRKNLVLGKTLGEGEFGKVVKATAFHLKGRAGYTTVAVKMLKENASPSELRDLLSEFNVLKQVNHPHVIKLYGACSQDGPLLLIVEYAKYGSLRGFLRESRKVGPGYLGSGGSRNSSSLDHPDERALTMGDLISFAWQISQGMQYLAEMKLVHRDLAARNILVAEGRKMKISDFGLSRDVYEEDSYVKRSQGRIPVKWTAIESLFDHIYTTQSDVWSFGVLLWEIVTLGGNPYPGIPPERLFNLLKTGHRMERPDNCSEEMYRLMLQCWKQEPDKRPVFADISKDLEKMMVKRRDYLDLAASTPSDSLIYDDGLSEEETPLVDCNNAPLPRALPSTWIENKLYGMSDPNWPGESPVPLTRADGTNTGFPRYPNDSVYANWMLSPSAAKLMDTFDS

CN1C(=O)c2sccc2N(C)c2nc(Nc3ccc(S(N)(=O)=O)cc3)ncc21
IC50 [1]: 280 nM
Activity [2]: 100%
Activity [3]: 84%
Activity [4]: 100%
Activity [5]: 77%
Activity [6]: 100%
Activity [7]: 64%
Activity [8]: 99%
Activity [9]: 100%
Activity [10]: 100%
Activity [11]: 100%
Activity [12]: 100%
Activity [13]: 59%
Activity [14]: 100%
Activity [15]: 99%
Activity [16]: 80%
Activity [17]: 78%
Activity [18]: 12%
Activity [19]: 90%
clearance [20]: 65.8 mL/min/kg
Activity [21]: Non-Toxic
Activity [22]: Non-Toxic
